# UBC13 inh: inhibitors of human UBC13 polyubiquitin chain formation. hit rate 0.47% among 330,000. TR-FRET. P61088. inhibition, % at 20 µM; in the data active = inhibition above about 45%, passing the limit was not always enough
# PP1 inh: counter-screen for PP5 inhibitors: inhibitors of human PP1-alpha; purified PP1alpha, OMFP fluorescence; inhibition, % at 6.7 µM; P62136; hit rate 0.9% among 320,000;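 active = inhibition above the mean inhibition of all tested compounds plus 3 SD, computed separately for each screening campaign, cut at about 15% in these data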
# p-CIP stab down: p/CIP protein destabilization; Q05BA5; hit rate 0.01% among 290,000; decrease of EGFP signal, % at 10 µM; F442A p/CIP-EGFP cells, EGFP fluorescence, 16 h;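 active = EGFP signal decrease of at least 30% at 10 µM or well 3 SD below plate mean, unless failing retest; inactive = the rest, including hits failing retest or dose response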
# Target sequence (Q05BA5 1-1403): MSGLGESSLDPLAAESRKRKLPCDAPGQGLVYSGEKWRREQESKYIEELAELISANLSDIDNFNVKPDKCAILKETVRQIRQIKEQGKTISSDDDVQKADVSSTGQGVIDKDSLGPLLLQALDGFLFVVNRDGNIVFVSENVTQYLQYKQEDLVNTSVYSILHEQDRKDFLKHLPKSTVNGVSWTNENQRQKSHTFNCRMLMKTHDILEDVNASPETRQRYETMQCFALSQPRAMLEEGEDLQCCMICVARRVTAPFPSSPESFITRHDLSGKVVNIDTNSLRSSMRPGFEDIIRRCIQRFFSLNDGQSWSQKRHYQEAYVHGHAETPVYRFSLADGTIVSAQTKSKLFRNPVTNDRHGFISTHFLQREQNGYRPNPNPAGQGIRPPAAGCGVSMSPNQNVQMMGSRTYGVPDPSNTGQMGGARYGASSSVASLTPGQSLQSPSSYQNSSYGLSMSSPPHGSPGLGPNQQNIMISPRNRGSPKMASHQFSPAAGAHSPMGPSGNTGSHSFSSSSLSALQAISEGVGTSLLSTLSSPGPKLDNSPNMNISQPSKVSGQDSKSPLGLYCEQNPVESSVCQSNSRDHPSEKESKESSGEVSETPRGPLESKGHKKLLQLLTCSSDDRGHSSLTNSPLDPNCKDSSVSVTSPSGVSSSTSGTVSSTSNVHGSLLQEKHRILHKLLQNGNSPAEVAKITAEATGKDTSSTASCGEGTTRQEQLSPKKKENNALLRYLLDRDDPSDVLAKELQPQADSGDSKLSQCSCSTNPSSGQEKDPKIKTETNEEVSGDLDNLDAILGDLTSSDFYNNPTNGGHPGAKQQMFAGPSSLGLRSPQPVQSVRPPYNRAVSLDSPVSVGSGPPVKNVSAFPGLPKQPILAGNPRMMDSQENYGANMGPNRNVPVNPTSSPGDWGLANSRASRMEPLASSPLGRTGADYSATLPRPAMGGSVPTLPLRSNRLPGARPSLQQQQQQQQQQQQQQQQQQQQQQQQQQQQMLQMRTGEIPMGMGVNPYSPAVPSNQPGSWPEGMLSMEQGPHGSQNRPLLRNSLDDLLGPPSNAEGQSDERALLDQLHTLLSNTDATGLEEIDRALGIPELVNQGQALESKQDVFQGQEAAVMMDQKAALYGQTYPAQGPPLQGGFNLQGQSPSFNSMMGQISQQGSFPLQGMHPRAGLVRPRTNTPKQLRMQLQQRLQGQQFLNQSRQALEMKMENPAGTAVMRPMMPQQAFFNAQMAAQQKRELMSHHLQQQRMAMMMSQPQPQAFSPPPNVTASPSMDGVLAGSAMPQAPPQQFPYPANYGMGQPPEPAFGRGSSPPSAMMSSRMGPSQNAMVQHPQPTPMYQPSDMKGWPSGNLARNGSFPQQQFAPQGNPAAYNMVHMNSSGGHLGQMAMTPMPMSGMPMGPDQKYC
# T cruzi inh: T. cruzi replication inhibition; inhibition, % (concentration not given with the values); hit rate 1.4% among 300,000; T. cruzi beta-gal in NIH3T3, luminescence, 90 h;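 active = mean inhibition across valid replicates above about 55%, limit read from the data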;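 note: signal also drops with host cell toxicity which is not excluded here; 0% = plate median of DMSO wells and 100% = zero luminescence signal; higher percent means less beta-gal luminescence so fewer parasites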
#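 System: Mouse NIH/3T3 fibroblasts infected with β-gal-expressing T. cruzi Tulahuen C4 | Quantity: NIH/3T3 cells, 5,000 per well | Reagent: 5000 reporter trypomastigotes per well | Dosing: Compound pinned at 50 nL/well, DMSO | Schedule: 3 h host attachment, then at least 90 h co-culture | Detection: GalScreen luminescence, 60 min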
# AI-2 QS mod: modulators of Vibrio harveyi AI-2 quorum sensing system; Vibrio harveyi JMH597 AI-2 luminescence/OD600 ratio, 9 h; stronger effect = lower value; strain lacks LuxN and CqsS sensors; 0 = neutral-control median; activity change, % at 7.5 µM; hit rate 0.4% among 300,000; AID 2094; in the data active = activity change below about -75%, passing the limit was not always enough;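 note: luminescence divided by OD600 gain over 9 h not by final OD600 alone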
# * hit, by the source's call; / = not tested or not shown. Hits are enriched below; roughly 2.8% of the tested compounds scored in any of these assays.
SMILES,UBC13 inh,PP1 inh,p-CIP stab down,T cruzi inh,AI-2 QS mod
Cc1ccccc1NC(=S)N=Nc1c(O)n(C)c2ccc(S(=O)(=O)N3CCOCC3)cc12,-13.5,5.0,-13.5,43.8,15.6
O=C(CCl)N1c2ccccc2CCc2ccccc21,-1.3,-0.5,-14.8,71.3*,-10.0
NC(=S)n1[nH]c(-c2ccc([N+](=O)[O-])cc2)c(N=Nc2cccc(Cl)c2)c1=O,-44.8,/,-18.6,-41.9,-1.8
CC(=O)N1CCN(Cc2nc3cc(NC(=O)Nc4ccccc4)ccc3n2C)CC1,-7.2,0.7,-3.5,-26.4,10.6
O=C1C2CCCN2c2ccc(S(=O)(=O)N3CCOCC3)cc2N1Cc1ccccc1F (stereo unspecified),7.3,6.3,-8.4,32.8,13.3
O=C(NCc1ccc2c(c1)OCO2)c1ccc(N2CCCCCC2)c([N+](=O)[O-])c1,-6.9,12.1,-10.4,59.0*,16.9
Cc1cccc(C(=O)Oc2ccc(/C=N/NC(=O)c3ccc(O)cc3)cc2)c1,8.7,/,-10.2,4.3,8.7
COc1ccc(NC(=O)c2ccc([N+](=O)[O-])o2)cc1,-13.6,0.3,-28.0,24.0,-4.3
O=C(O)C1Nc2c(Cl)cc(Cl)c(Cl)c2C2C=CCC12 (stereo unspecified),/,6.5,/,-2.3,22.2
Cc1cccc(N(Cc2ccccc2)C(=O)CCl)c1,/,/,-2.7,72.1*,-0.8
CS(=O)(=O)N1CCc2cc(-c3csc(NC(=O)Cc4cccs4)n3)ccc21,13.4,3.5,-11.7,60.3*,10.0
CC(NC(=O)CN1C(=O)NC(C)(c2cccc3ccccc23)C1=O)c1ccccc1 (stereo unspecified),-4.3,-0.9,4.0,-7.6,15.7
Cc1ccc(Cl)cc1N(CC(=O)NCc1ccccc1)S(C)(=O)=O,11.6,0.1,0.3,-7.1,14.9
CN(C)CCCN(C(=O)c1cc2ccccc2oc1=O)c1nc2c(F)cccc2s1,-2.6,1.4,-2.9,55.9*,11.3
CCOc1ccccc1/C=N/n1nnnc1N,-8.3,-0.2,-12.1,-15.2,35.5
Cc1ccc(Cl)cc1N1CCN(Cc2cc3c(cc2O)CCC3)CC1,-0.1,-1.9,-4.2,57.8*,20.6
CCC(=O)Nc1cc(C(=O)O)ccc1Sc1ccccc1,-10.0,16.7*,-10.2,-0.8,18.9
O=C(c1cc(COc2ccc(F)cc2Cl)on1)N(Cc1ccncc1)CC1CCCO1 (stereo unspecified),4.1,-4.4,-2.9,69.6*,3.3
CSCC[C@H](NC(=O)c1cccnc1)c1nnc2ccccn12,-0.9,-1.2,-8.7,-8.3,42.3
CCN(CC)CCNC(=O)c1ccc2c(c1NCCO)C(=O)c1ccccc1C2=O,-266.6,-1.6,35.8*,8.5,9.1
Cc1ccc(Nc2nnc(-c3ccc(N4CCOCC4)c([N+](=O)[O-])c3)c3ccccc23)cc1,-41.1,4.7,-24.5,51.4,21.8
Cc1ccc(-n2nnnc2SCC(=O)c2cc(C)n(CC3CCCO3)c2C)cc1 (stereo unspecified),-3.5,-3.8,1.7,58.4*,29.8
COc1ccc(NC(=O)CN(C)C(=O)/C=C/c2cn(-c3ccccc3)nc2-c2ccc(C)cc2)cc1,-11.5,13.5,/,71.7*,-3.8
O=C(OCc1nnc(-c2ccc(Br)cc2)o1)c1cncc(Br)c1,7.9,6.8,-9.0,-1.0,4.3
Cc1ccccc1OCC(=O)NNC(=O)c1ccc2c(=O)n3c(nc2c1)CCC3,-5.2,-4.0,/,-5.9,17.5
SMILES,UBC13 inh,PP1 inh,p-CIP stab down,T cruzi inh,AI-2 QS mod
CC(=O)C1=NN(c2ccccc2)C(c2cccs2)N1c1ccc(N(C)C)cc1 (stereo unspecified),-20.4,-3.9,-26.4,54.5*,/
Fc1ccccc1Nc1nc(-c2ccncc2)nc2ccccc12,10.9,-1.5,-11.0,55.2*,14.8
COc1ccccc1OCCCN1C(=O)C(=O)c2cccc(C)c21,-17.8,1.1,-11.6,11.5,-5.0
CCn1c(N2CCN(S(=O)(=O)c3ccc(Cl)cc3)CC2)nc2ccccc21,18.6,1.5,-11.4,87.5*,41.2
COc1ccc(C(NC(C)=O)c2cc(Cl)c3cccnc3c2O)cc1 (stereo unspecified),-11.3,1.5,-4.9,63.5*,-40.9
FC(F)(F)c1ccccc1NC(=S)NN=C1CCCCCC1,-1.2,0.6,-14.7,-4.8,2.9
Cc1ccc(C(=O)NCCNC(=O)c2ccc(F)cc2)cn1,5.1,-2.5,4.0,-4.0,9.4
COCC(C)n1c(SCc2ccc(OC)c(F)c2)nc2ccccc2c1=O (stereo unspecified),/,/,16.3,58.9*,29.5
Cc1ccc(C)c(NC(=O)C2CCCN(S(=O)(=O)c3c(C)nn(C)c3C)C2)c1 (stereo unspecified),-1.3,-2.3,-1.7,-2.6,/
CCOC(=O)Nc1ccc2c(c1)Nc1ccccc1S2,-18.8,0.7,-30.8,62.5*,-0.9
O=C1NCCN(Cc2ccc(Cl)c(F)c2)C1CC(=O)N1CCCCO1 (stereo unspecified),2.3,-0.5,-2.4,1.7,21.8
Cc1cc(C)n(CC(=O)NNC(=O)CC(C)c2ccccc2)n1 (stereo unspecified),3.1,-3.0,/,/,/
CC(=O)c1ccc(N(CC(=O)NCc2ccc3c(c2)OCO3)C(=O)c2csnn2)cc1,11.2,-0.6,-5.1,12.6,2.2
CCN(CC)CCN(C(=O)c1ccc2c(c1)OCCO2)c1nc2ccc(C)cc2s1,12.5,-2.3,-5.9,68.6*,11.5
COc1ccccc1OCCCCn1c(C(C)O)nc2ccccc21 (stereo unspecified),7.8,-7.7,-4.7,-4.7,12.7
CC1CCCC(NC(=O)CNCc2ccccc2F)C1C (stereo unspecified),9.0,-1.7,-7.6,-5.1,15.7
CCOC(=O)c1sc(-c2ccc(C(F)(F)F)cc2)nc1O,8.5,16.6*,1.2,-1.6,33.9
CCN1CCN(c2ccc(S(=O)(=O)N3CCCCC3)cc2NC(=O)COc2ccccc2)CC1,3.3,-1.2,/,58.2*,25.0
Cc1[nH]c(=O)nc(SCc2cccc(Cl)c2)c1C#N,2.6,1.0,-2.4,0.5,33.4
Cc1ccc(S(=O)(=O)CCC(=O)OCC(=O)N2c3ccccc3NC(=O)C2(C)C)cc1,1.7,-1.6,/,2.7,8.5
COc1ccc(C2CC(c3cccs3)=NN2C(=O)CCC(=O)O)cc1 (stereo unspecified),1.6,1.1,-5.4,-8.4,26.9
CC(C)CN(C(=O)c1cc([N+](=O)[O-])cc([N+](=O)[O-])c1)C1CCS(=O)(=O)C1 (stereo unspecified),-5.3,-0.8,/,56.7*,3.0
